Experimental data as given in publication PMC6402190 (Clinical and Translational Science, 2017).
“Also recorded” adds a separate entry of the source. Read-outs that look alike come from different tables or passages of the source.

Experiments:
[1] = format: in vivo, human (healthy women)
[2] = Safety: treatment emergent adverse events, laboratory, vital signs, ECG; format: in vivo, human (healthy women); conditions: for Dose-dependent AEs or clinically significant findings in safety laboratory values, vital signs, ECG parameters: any of the dose groups
How it was run: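 Subjects were healthy women, aged 18–45 years, with BMI 18.0–28.0 kg/m². Part A gave single escalating i.v. doses (6 active, 2 placebo per cohort). Part B gave 240 mg i.v. on day 1 and once daily on days 8–14 (8 active, 4 placebo). AEs were categorized by nature, frequency, duration, severity, investigator-assessed causality and dose-dependence. Clinical laboratory, blood pressure, heart rate and 12-lead/Holter ECG were also recorded. Summaries are descriptive.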

[3] = Local tolerability: VAS assessment of pain at infusion site; format: in vivo, human (healthy women)
How it was run: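 Healthy women, aged 18–45 years, received single i.v. doses of HPβCD-formulated test compound (60-min infusion in 0.9% saline) or placebo. Pain was self-rated on a 100-mm line (0 = no pain, 100 = unbearable). Read-outs were maximum increase from baseline and area under the VAS-time curve.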

[4] = Local tolerability: Visual Infusion Phlebitis; format: in vivo, human (healthy women)
How it was run: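 The investigator scored the infusion site on the Visual Infusion Phlebitis scale, from 0 (no signs) to 5 (advanced thrombophlebitis). Subjects were healthy women given a single i.v. infusion of test compound or placebo. Scoring was done on day 1 predose after catheter placement, at 0.5, 1, 2, 3, 4, 6, 8, 12, 24, 48 and 72 h postdose, and at the post-trial exam.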

[5] = Local tolerability: ultrasound of the arm veins; format: in vivo, human (healthy women)
How it was run: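 Arm veins were examined by ultrasound in healthy women. In the multiple-dose phase of part B, subjects had once-daily 30-min i.v. infusions of 240 mg test compound or placebo on days 8–14. Scans were done at readmission on day 7 and predose on days 9–14. After the day-14 dose they were repeated at 24, 48 and 72 h and at the final exam.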

[6] = part A, single 120 mg i.v., 30-min infusion, N=6, mean ± SD
[7] = part A, single 240 mg i.v., 30-min infusion, N=6, mean ± SD
[8] = part A, single 480 mg i.v., 60-min infusion, N=6, mean ± SD
[9] = part A, single 720 mg i.v., 60-min infusion, N=6, mean ± SD
[10] = part A, single 960 mg i.v., 60-min infusion, N=6, mean ± SD
[11] = part B, single 240 mg i.v. day 1, 30-min infusion, N=8, mean ± SD
[12] = part A, letermovir total (N=30)
[13] = part B, multiple-dose letermovir
[14] = part A, single dose 120 mg (N=6)
[15] = part A, single dose 120 mg (N=6), listed as letermovir
[16] = part A, single dose 240 mg (N=6)
[17] = part A, single dose 480 mg (N=6)
[18] = part A, single dose 720 mg (N=6)
[19] = part A, single dose 960 mg (N=6)
[20] = part A, single dose, letermovir total (N=30)
[21] = part B, multiple dose 240 mg (No. 5)
[22] = part B, multiple dose 240 mg (No. 6)
[23] = part B, single dose 240 mg (N=8)

COc1cccc(N2CCN(C3=Nc4c(F)cccc4[C@H](CC(=O)O)N3c3cc(C(F)(F)F)ccc3OC)CC2)c1 [Letermovir]
AUC(0-inf) ([1]; female, human, plasma, intravenous, 240 mg, AUC0–∞ after a single dose, part B, 240 mg single dose): 27500 ng·h/mL | AUC ([1]; female, human, plasma, intravenous, 240 mg, AUCτ,ss, part B, 240 mg q.d., steady state): 33600 ng·h/mL | Tmax ([1]; female, human, plasma, iv, 120 mg): 0.5 h | Tmax ([1]; female, human, plasma, iv, 240 mg): 0.5 h | Tmax ([1]; female, human, plasma, iv, 480 mg): 1 h | Tmax ([1]; female, human, plasma, iv, 720 mg): 1 h | Tmax ([1]; female, human, plasma, iv, 960 mg): 1 h | AUC0–last/D [1, 6]: 0.11 ± 0.03 µg·h/mL/mg | AUC0–∞/D [1, 6]: 0.11 ± 0.03 µg·h/mL/mg | Cmax/D [1, 6]: 0.06 ± 0.01 µg/mL/mg | AUC0–last/D [1, 7]: 0.14 ± 0.04 µg·h/mL/mg | AUC0–∞/D [1, 7]: 0.14 ± 0.04 µg·h/mL/mg | Cmax/D [1, 7]: 0.07 ± 0.01 µg/mL/mg | AUC0–last/D [1, 8]: 0.22 ± 0.04 µg·h/mL/mg | AUC0–∞/D [1, 8]: 0.22 ± 0.04 µg·h/mL/mg | Cmax/D [1, 8]: 0.06 ± 0.01 µg/mL/mg | AUC0–last/D [1, 9]: 0.23 ± 0.03 µg·h/mL/mg | AUC0–∞/D [1, 9]: 0.23 ± 0.03 µg·h/mL/mg | Cmax/D [1, 9]: 0.05 ± 0.00 µg/mL/mg | AUC0–last/D [1, 10]: 0.26 ± 0.06 µg·h/mL/mg | AUC0–∞/D [1, 10]: 0.26 ± 0.06 µg·h/mL/mg | Cmax/D [1, 10]: 0.06 ± 0.01 µg/mL/mg | Tmax ([1]; part B, 240 mg q.d. i.v. day 14, 30-min infusion, N=5, median (minimum-maximum)): 0.50 (0.50–0.50) h | C0h (pre-dose analyte concentration) ([1]; part B, 240 mg q.d. i.v. day 14, N=5, mean ± SD): 193.2 ± 86.23 ng/mL | AUC0–last/D [1, 11]: 0.12 ± 0.02 µg·h/mL/mg | AUC0–∞/D [1, 11]: 0.13 ± 0.02 µg·h/mL/mg | Cmax/D [1, 11]: 0.06 ± 0.01 µg/mL/mg | Tmax ([1]; part B, single 240 mg i.v. day 1, 30-min infusion, N=8, median (minimum-maximum)): 0.50 (0.50–0.50) h | Dose proportionality of Cmax ([1]; single i.v. doses 120–960 mg): dose‐proportional increase; also recorded: approximately proportionally to the dose | Dose proportionality of total exposure AUC0–∞ (AUC0–last) ([1]; single i.v. doses 120–960 mg): slightly more‐than‐dose‐proportional increase; also recorded: more than dose proportional | Increase in exposure on dose-doubling ([1]; single i.v. doses 120–960 mg): threefold | Dose-dependent AEs or clinically significant findings in safety laboratory values, vital signs, ECG parameters [2]: No clinically significant findings | Dose-dependent AEs or clinically significant findings in safety laboratory values, vital signs, ECG parameters ([2]; listed as letermovir): No dose‐dependent AEs or clinically significant findings | Subjects with mild or moderate TEAEs ([2]; part A): 17 subjects | TEAE Vessel puncture site hematoma [2, 12]: 2 No. of subjects | TEAE Vessel puncture site pain [2, 12]: 4 No. of subjects | TEAE Vessel puncture site reaction [2, 12]: 2 No. of subjects | Treatment-related AE headache ([2]; part A, single-dose letermovir): 2 subjects | Treatment-related AE nausea ([2]; part A, single-dose letermovir): 2 subjects | Treatment-related AE vomiting ([2]; part A, single-dose letermovir): 2 subjects | Subjects reporting TEAEs ([2]; part A, single-dose letermovir (18/30)): 60% | Subjects reporting AEs possibly or probably related to treatment ([2]; part A, single-dose letermovir (eight subjects)): 26.7% | Subjects with mild or moderate TEAEs ([2]; part B): 6 subjects | Subjects reporting TEAEs ([2]; part B, letermovir (6/8)): 75% | Subjects with treatment-related AEs [2, 13]: five | Treatment-related AE dizziness [2, 13]: 2 subjects | Treatment-related AE headache [2, 13]: 2 subjects | General tolerability ([2]; single doses up to 960 mg and multiple once-daily 240 mg i.v.): generally safe and well tolerated | Discontinuations due to AEs ([2]; throughout the study): no discontinuations due to AEs | AUC (increase from baseline) of VAS-time curve, Mean (SD) [3, 14]: 2.74 (6.55) h*mm VAS | AUC (increase from baseline) of VAS-time curve, Median [3, 14]: 0.00 h*mm VAS | AUC (increase from baseline) of VAS-time curve, Range [3, 14]: 0.00–16.10 h*mm VAS | VAS maximum increase from baseline, Mean (SD) [3, 14]: 1.17 (2.40) mm VAS | VAS maximum increase from baseline, Median [3, 14]: 0.00 mm VAS | VAS maximum increase from baseline, Range [3, 14]: 0.00–6.00 mm VAS | AUC (increase from baseline) of VAS-time curve, Mean (SD) [3, 15]: 2.74 h*mm VAS | VAS maximum increase from baseline, Mean (SD) [3, 15]: 1.17 mm VAS | AUC (increase from baseline) of VAS-time curve, Mean (SD) [3, 16]: 0.83 (0.61) h*mm VAS | AUC (increase from baseline) of VAS-time curve, Median [3, 16]: 0.83 h*mm VAS | AUC (increase from baseline) of VAS-time curve, Range [3, 16]: 0.00–1.67 h*mm VAS | VAS maximum increase from baseline, Mean (SD) [3, 16]: 1.17 (0.75) mm VAS | VAS maximum increase from baseline, Median [3, 16]: 1.00 mm VAS | VAS maximum increase from baseline, Range [3, 16]: 0.00–2.00 mm VAS | AUC (increase from baseline) of VAS-time curve, Mean (SD) [3, 17]: 0.24 (0.42) h*mm VAS | AUC (increase from baseline) of VAS-time curve, Median [3, 17]: 0.00 h*mm VAS | AUC (increase from baseline) of VAS-time curve, Range [3, 17]: 0.00–1.02 h*mm VAS | VAS maximum increase from baseline, Mean (SD) [3, 17]: 0.5 (0.84) mm VAS | VAS maximum increase from baseline, Median [3, 17]: 0.00 mm VAS | VAS maximum increase from baseline, Range [3, 17]: 0.00–2.00 mm VAS | AUC (increase from baseline) of VAS-time curve, Mean (SD) [3, 18]: 0.39 (0.95) h*mm VAS | AUC (increase from baseline) of VAS-time curve, Median [3, 18]: 0.00 h*mm VAS | AUC (increase from baseline) of VAS-time curve, Range [3, 18]: 0.00–2.33 h*mm VAS | VAS maximum increase from baseline, Mean (SD) [3, 18]: 0.17 (0.41) mm VAS | VAS maximum increase from baseline, Median [3, 18]: 0.00 mm VAS | VAS maximum increase from baseline, Range [3, 18]: 0.00–1.00 mm VAS | VAS maximum increase from baseline, Mean (SD) ([3]; part A, single dose 720 mg (N=6), listed as letermovir): 0.17 mm VAS | AUC (increase from baseline) of VAS-time curve, Mean (SD) [3, 19]: 0.26 (0.64) h*mm VAS | AUC (increase from baseline) of VAS-time curve, Median [3, 19]: 0.00 h*mm VAS | AUC (increase from baseline) of VAS-time curve, Range [3, 19]: 0.00–1.57 h*mm VAS | VAS maximum increase from baseline, Mean (SD) [3, 19]: 0.67 (1.63) mm VAS | VAS maximum increase from baseline, Median [3, 19]: 0.00 mm VAS | VAS maximum increase from baseline, Range [3, 19]: 0.00–4.00 mm VAS | AUC (increase from baseline) of VAS-time curve, Mean (SD) [3, 20]: 0.89 (2.94) h*mm VAS | AUC (increase from baseline) of VAS-time curve, Median [3, 20]: 0.00 h*mm VAS | AUC (increase from baseline) of VAS-time curve, Range [3, 20]: 0.00–16.10 h*mm VAS | VAS maximum increase from baseline, Mean (SD) [3, 20]: 0.73 (1.36) mm VAS | VAS maximum increase from baseline, Median [3, 20]: 0.00 mm VAS | VAS maximum increase from baseline, Range [3, 20]: 0.00–6.00 mm VAS | VAS maximum increase from baseline, Mean (SD) ([3]; part A, single dose, letermovir total (N=30), listed as letermovir): 0.73 mm VAS | AUC (increase from baseline) of VAS-time curve, Mean (SD) [3, 21]: 24.58 (30.23) h*mm VAS | AUC (increase from baseline) of VAS-time curve, Median [3, 21]: 23.95 h*mm VAS | AUC (increase from baseline) of VAS-time curve, Range [3, 21]: 0.00–74.33 h*mm VAS | VAS maximum increase from baseline, Mean (SD) [3, 22]: 0.83 (0.41) mm VAS | VAS maximum increase from baseline, Median [3, 22]: 1.00 mm VAS | VAS maximum increase from baseline, Range [3, 22]: 0.00–1.00 mm VAS | VAS maximum increase from baseline, Mean (SD) ([3]; part B, multiple dose 240 mg (No. 6), listed as letermovir): 0.83 mm VAS | AUC (increase from baseline) of VAS-time curve, Mean (SD) [3, 23]: 0.00 h*mm VAS | AUC (increase from baseline) of VAS-time curve, Median [3, 23]: 0.00 h*mm VAS | AUC (increase from baseline) of VAS-time curve, Range [3, 23]: 0.00 h*mm VAS | VAS maximum increase from baseline, Mean (SD) [3, 23]: 0.00 mm VAS | VAS maximum increase from baseline, Median [3, 23]: 0.00 mm VAS | VAS maximum increase from baseline, Range [3, 23]: 0.00 mm VAS | VIP score ([4]; part A, one subject of 120 mg group, 4 h postinfusion, scale 0–5): 2 | VIP score ([4]; part A, one subject treated with 240 mg, 24 h postinfusion, scale 0–5): 1 | VIP score ([4]; part A, same subject of 120 mg group, 72 h postinfusion, scale 0–5): 1 | VIP score ([4]; part B, one letermovir-treated subject, predose day 14 until 72 h postdose): 1 | VIP score ([4]; part B, throughout the study, all participants except one): 0 | Ultrasound finding in infusion site arm ([5]; part A, one subject in letermovir-treated group, at follow-up): NCS abnormal finding | Ultrasound finding in infusion site arm ([5]; part B): no abnormal findings
